Reference: article PMC3738169 (Journal of medicinal chemistry, 2012)
Blank lines part the entries; values can stand above or below the molecule they belong to.

Legend:
[1] = test system: p-Akt T308 in C4-2LucBAD cells; experiment: p-Akt T308 Western blot in C4-2LucBAD cells; format: cell-based; details: 3 h, dose-response, control PBS
Method in brief: (§1)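 Cells were seeded at 4×105 per 6 cm dish, grown 48 h to about 80% confluence, then exposed to test compound for 3 h with PBS as control. C4-2LucBAD cells were in RPMI 1640, serum-free for 18 h beforehand. LNCaP cells were in T-Medium with 2.5% FBS. U-87 MG cells were in DMEM, serum-free. HEPES pH 7.4 lysates with protease and phosphatase inhibitors were blotted for p-Akt T308, Akt and β-actin.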

[2] = test system: p-Akt T308 in breast cancer BT-549 cells; experiment: C4-2 conditioned medium assay; format: cell-based; details: 11 incubated in media conditioned by BT-549 cells
Method in brief: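 Test compound held 6 h at 37 °C (5% CO2, humidified) in serum-free medium on producer cells; this line's arm used BT-549-conditioned medium. Medium then transferred to BT-549 cells for 3 h. Cells seeded 4×10^5 per 6 cm dish, grown 48 h to ~80% confluence; BT-549 medium carried 0.023 U/mL insulin. Phospho-Akt T308 read by Western blot of clarified lysates; n=3.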

[3] = test system: p-Akt T308 (PI3K/Akt pathway) in prostate cancer C4-2 cells; experiment: p-Akt T308 Western blot in C4-2 cells; format: cell-based
Method in brief: (§2)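 BT-549 cells (RPMI 1640, 10% FBS, 0.023 U/mL insulin) and C4-2 cells (RPMI 1640, 10% FBS) were seeded at 4×105 per 6 cm dish, grown 48 h to about 80% confluence, then moved to serum-free medium. Dosing was a 30 min concentration series with DMSO control, or a 3 h series or 30 min–6 h time course with PBS control. Lysates went to 12% SDS-PAGE and were probed for p-Akt T308, Akt and β-actin, with infrared detection and densitometry.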

C4-2LucBAD cells [4] = experiment: Caspase 3 assay in C4-2LucBAD cells; format: cell-based
[5] = test system: p-Akt T308 in prostate cancer LNCaP cells; experiment: p-Akt T308 Western blot in LNCaP cells; format: cell-based; details: LNCaP cells incubated with 11, 3 h, dose-response, control PBS
Method in brief: as §1

[6] = test system: p-Akt T308 (PI3K/Akt pathway) in breast cancer BT-549 cells; experiment: p-Akt T308 Western blot in BT-549 cells; format: cell-based
Method in brief: as §2

[7] = test system: p-Akt T308 in glioblastoma-astrocytoma U-87 MG cells; experiment: p-Akt T308 Western blot in U-87 MG cells; format: cell-based; details: U-87 MG cells (no PSA) incubated with 11, 3 h, control PBS
Method in brief: as §1

[8] = test system: purified active human PSA; p-Akt T308 in BT-549 cells; experiment: Cleavage of compound 11 with purified PSA, then p-Akt T308 in BT-549 cells; format: cell-based; details: 11 without PSA, added to BT-549 cells for 30 min
Method in brief: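 Test compound was pre-incubated 6 h at 37 °C in 50 mM Tris-HCl, 0.1 M NaCl, pH 7.8 with increasing concentrations of enzymatically active PSA purified from human semen. It was then applied for 30 min to serum-starved BT-549 cells, maintained in RPMI 1640 with 10% FBS and 0.023 U/mL insulin. p-Akt T308 was read by Western blot against a PBS control, in three independent experiments.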

C4-2LucBAD cells [9] = details: C42LucBAD cells that ectopically express BAD; cited from earlier work
Water solubility = details: qualitative statement

Molecule: Mu-LEHSSKLQL-8-(4-(Hydroxymethyl)phenyl)-2-morpholino-4H-chromen-4-one [Compound 11]
p-Akt T308 levels [1]: dose-dependent reduction
p-Akt T308 levels in BT-549 cells after 11 incubated in BT-549 conditioned media [2]: had no effects
p-Akt T308 levels ([3]; C4-2 cells incubated with 11, 3 h, dose-response, control PBS): dose-dependent reduction
p-Akt T308 levels, time course ([3]; C4-2 cells treated with 11 from 30 min to 6 h, vs control, Western blot, three independent experiments): time-dependent reduction
Caspase 3 activity compared with active inhibitor (C4-2LucBAD cells [4]; 6 h): Somewhat lower levels
Caspase 3 activity (apoptosis) (C4-2LucBAD cells [4]; 6 h after administration, fluorogenic substrate Ac-DEVD-7-amido-4-trifluoromethylcoumarin, n=2, vs DMSO control): increased
p-Akt T308 levels [5]: dose-dependent reduction
p-Akt T308 levels ([6]; BT-549 cells (no PSA) incubated with 11, 3 h, control PBS): No significant reduction
p-Akt T308 levels, time course ([6]; BT-549 cells treated with 11 from 30 min to 6 h, Western blot, three independent experiments): no significant differences
p-Akt T308 levels [7]: No significant reduction
p-Akt T308 levels in BT-549 cells, 11 without enzymatically active PSA [8]: had no effect

Molecule: CC(C)CC(N)C(=O)OCc1ccc(-c2cccc3c(=O)cc(N4CCOCC4)oc23)cc1 (stereo not shown) [Compound 10, 4-(2-morpholino-4-oxo-4H-chromen-8-yl) benzyl-2-amino-4-methylpentanoate]
PI3 kinase inhibitory potency relative to LY294002 ([3]; C4-2 and BT-549 cells, p-Akt T308 read-out, 30 min): comparable to LY294002
concentration that completely inhibited Akt phosphorylation ([3]; C4-2 cells, 30 min, dose-response analysis): 30 µM
concentration that completely inhibited Akt phosphorylation ([6]; BT-549 cells, 30 min, dose-response analysis): 30 µM

water solubility (Water solubility): poor water solubility
Molecule: O=c1cc(N2CCOCC2)oc2c(-c3ccccc3)cccc12 [LY294002]
induction of apoptosis (C4-2LucBAD cells [9]): induces apoptosis
